Compound activity as filed in PubChem.
This is a sample that favours compounds with a hit; in the whole collection about 2.7% have one here.
Wee1 stabilizer: inhibitors of human Wee1 degradation; P30291; actives 1.2% (n = 220,000); HeLa Luc-Wee1K328M stability, luciferase luminescence; 100% = proteasome inhibitor MG132 effect; reporter increase, % at 5 µM;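 active means activation above the mean of all tested compounds plus 3 SD, set per screening run, cut at about 8.8% in these data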;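 further: cells exposed to compound for 20 h before luminescence read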
Target sequence (P30291 whole entry K328M): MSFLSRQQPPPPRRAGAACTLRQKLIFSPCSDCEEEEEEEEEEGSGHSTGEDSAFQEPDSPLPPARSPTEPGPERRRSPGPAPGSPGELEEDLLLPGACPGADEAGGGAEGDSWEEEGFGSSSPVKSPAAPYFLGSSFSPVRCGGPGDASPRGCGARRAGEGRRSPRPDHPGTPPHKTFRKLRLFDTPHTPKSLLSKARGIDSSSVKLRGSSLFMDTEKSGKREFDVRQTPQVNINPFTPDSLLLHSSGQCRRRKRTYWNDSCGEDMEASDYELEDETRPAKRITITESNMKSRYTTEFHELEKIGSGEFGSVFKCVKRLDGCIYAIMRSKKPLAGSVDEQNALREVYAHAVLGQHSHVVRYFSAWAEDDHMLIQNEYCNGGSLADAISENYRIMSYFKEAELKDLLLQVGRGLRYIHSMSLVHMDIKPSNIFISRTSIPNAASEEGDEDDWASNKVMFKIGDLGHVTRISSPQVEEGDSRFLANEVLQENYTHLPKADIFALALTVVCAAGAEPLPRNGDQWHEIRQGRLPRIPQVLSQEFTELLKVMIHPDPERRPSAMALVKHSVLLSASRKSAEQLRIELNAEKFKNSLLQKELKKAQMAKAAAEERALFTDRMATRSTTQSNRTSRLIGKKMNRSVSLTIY
14-3-3 Bad PPI: disrupts binding of bovine 14-3-3 zeta to phospho-Bad peptide. inhibition, % at 21.7 µM. P63103. TR-FRET 14-3-3zeta/Dy647-pBad peptide displacement, 1 h. actives 0.71% (n = 220,000);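 active means inhibition above about 70%, limit read from the data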
Tb hexokinase: blocks Trypanosoma brucei hexokinase 1 activity; inhibition, % at 10 µM; actives 0.11% (n = 220,000); recombinant TbHK1, G6PDH-coupled NADH A340;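 active means inhibition of 50% or more in the single-dose primary screen; inactive means inhibition below 50%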
MDM2 E3 inh: Mdm2 E3 ligase (human) inhibition. Q00987. cell-based MDM2 ubiquitination luciferase reporter, 2 h; 0 = plate control, 100 = twice control, blank-subtracted. signal enhancement, % at 5 µM. actives 0.11% (n = 210,000);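 active means signal enhancement of 30% or more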;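 further: luminescence tracks abundance of the self-degrading MDM2-luciferase fusion protein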
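Assay system: stable mammalian line carrying autodegrading MDM2–luciferase fusion reporter; amount: 2000 cells seeded into each well; buffer or medium: DMEM; benchmarks: plate control and blank wells; signal: luciferase luminescence; timing: 2 h compound exposure at 37 °C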
Hck-Nef inh: blocks Nef-activated human Hck kinase; P08631; Recombinant Hck-YEEI plus Nef, Z-Lyte FRET kinase assay; inhibition, % at 20 µM; actives 0.68% (n = 220,000);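 active means Hck-Nef kinase inhibition above about 50%, limit read from the data; inactive means inhibition below that limit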
Wee1 stab conf: confirmation of human Wee1 degradation inhibitors; shares compounds with Wee1 stabilizer; HeLa Luc-Wee1K328M degradation, luminescence; vehicle 0%, proteasome-blocked wells 100%; activation, % at 5 µM; actives 4% (n = 1,100); AID 1410; in the data active means activation above about 8.9%
Numbers stand for hits; . = inactive; / = not tested or not shown.

SMILES	Wee1 stabilizer	14-3-3 Bad PPI	Tb hexokinase	MDM2 E3 inh	Hck-Nef inh	Wee1 stab conf
O=C(NNC(=O)C1CC1c1ccccc1)Nc1ccccc1 (stereo not given)	.	.	.	.	.	/
COc1ccc(N2CCN(C(c3ccc4ncccc4c3)c3nnnn3C(C)(C)C)CC2)cc1 (stereo not given)	11.2	.	.	.	.	.
CC(=O)Nc1ccc(NC(=O)COC(=O)CCc2nc3ccccc3s2)cc1	.	.	.	.	.	/
CCN1CCc2nc(NC(=O)CC(c3ccccc3)c3ccccc3)sc2C1	.	.	.	.	.	/
COc1ccccc1C1SCCN1S(C)(=O)=O (stereo not given)	21	.	.	.	.	.
Cc1ccc(C)c(/C=N/Nc2nc3ccccc3c(=O)n2O)c1	.	.	.	.	.	/
O=[n+]1cc(-c2ccc(Cl)cc2)n([O-])c2c1CCC2	.	.	.	.	.	/
Cn1c(C(=O)NCC2CCCO2)cc2c(=O)n3ccccc3nc21 (stereo not given)	.	.	.	.	.	/
O=C(CSc1nc2ccccc2c(=O)n1-c1ccc(F)cc1)Nc1ccc(Cl)c(S(=O)(=O)N2CCOCC2)c1	14	.	.	.	.	.
CC(=O)N1CCc2ccccc2C1CC(=O)O (stereo not given)	.	.	.	.	.	/
CC(C)CC(=O)NC(c1ccccc1Cl)c1c(O)ccc2ccccc12 (stereo not given)	21	.	.	.	.	.
COC(=O)Cc1c(C(=O)OC)nnn1-c1ccc(OC(F)(F)F)cc1	16	.	.	.	.	.
COc1ccc(NC(=S)NCCCN2CCOCC2)cc1	.	.	.	.	.	/
COc1cc(O)c(C(C)=O)cc1OC	11	.	.	.	.	.
Cc1ccc(CSCC(=O)N2CCOCC2)cc1	13.2	.	.	.	.	.
Cc1cc(C)n2nc(-c3ccc(F)cc3)nc2n1	16	.	.	.	.	.
COc1ccc(C(=O)NNC(=O)CN2CCN(c3nc(-c4ccccc4)cs3)CC2)cc1	.	.	.	.	.	/
CC1(C)COC2(OC1)C(=O)N(CN1CCOCC1)c1ccccc12	.	.	.	.	.	/
Cc1oc(C(C)(C)C)cc1C(=O)N1CCCC1C(=O)O (stereo not given)	.	.	.	.	.	/
O=[N+]([O-])c1cccc(N/N=C/c2cccc(O)c2O)c1	11.5	.	.	.	.	.
OCCC1CN(Cc2cccn2-c2ccccn2)CCN1Cc1ccccc1 (stereo not given)	.	.	.	.	.	/
COc1ccc(/C=C/C(=O)NC(=S)N2CCN(c3ccccc3OC)CC2)cc1	12	.	.	.	.	.
O=C(CSc1nc2nn(-c3ccccc3)c(=O)c-2c2n1CCCCC2)NCCCc1ccccc1	18	.	.	.	.	.
Cc1ccc(C(=O)COC(=O)c2cnccn2)cc1	.	.	.	.	.	/
S=C(NCCN1CCOCC1)NC1CCCC1	.	.	.	.	.	/
SMILES	Wee1 stabilizer	14-3-3 Bad PPI	Tb hexokinase	MDM2 E3 inh	Hck-Nef inh	Wee1 stab conf
CSc1nc(-c2ccccc2)nc(N2CCOCC2)c1C(C)=O	.	.	.	.	.	/
CCOC(=O)C(=Cc1c[nH]c2ccc(S(=O)(=O)N(C)C)cc12)C(=O)OCC	12	.	.	.	.	.
CCOc1ccc(CN2CCN(Cc3cccn3-c3nccs3)CC2CCO)cc1 (stereo not given)	.	.	.	.	.	/
O=C(N/N=C/c1cc(Br)cs1)c1ccc2c(c1)OCCO2	.	.	.	.	.	/
Cc1cc(C)cc(NC(=O)NC2CCN(CC(=O)Nc3c(C)cc(C)cc3C)CC2)c1	.	/	.	/	.	/
Cc1ccc(O)c(-c2cc3ccccc3[nH]2)c1	11	.	.	.	.	.
COc1cc(/C=N/NC(=O)c2cc(C3CC3)[nH]n2)ccc1O	12	.	.	.	.	.
CCN1CCc2c(sc(NC(=O)Nc3ccc(Cl)c(Cl)c3)c2C(N)=O)C1	.	.	.	.	.	/
CC(C)=CCc1c(O)ccc2c1OC(c1ccc(O)c(O)c1)CC2=O (stereo not given)	33	.	.	.	.	.
O=C(CSc1ccccn1)Nc1nc2ccccc2s1	.	.	.	.	.	/
CCOc1ccc(NC(=S)Nc2ccc(OCC)cc2)cc1	.	.	.	.	.	/
N=c1c2c3c(sc2ncn1Cc1ccco1)CCCCC3	12	.	.	.	.	.
O=C1/C(=C\c2ccc(O)c(O)c2)C(c2ccccc2)=NN1c1ccccc1	11	.	.	.	.	.
O=C(O)C1CCC(Cn2c(SCc3cc(=O)n4ccccc4n3)nc3ccsc3c2=O)CC1 (stereo not given)	.	.	.	.	.	/
COc1ccc(NC(=O)c2onc(C)c2Cl)cc1	17	.	.	.	.	.
O=C(Nc1ccc(Cl)cn1)C1COc2ccccc2O1 (stereo not given)	19	.	.	.	.	.
Cc1ccc(N(C(=O)Cn2nnc(-c3ccccc3)n2)C(C(=O)NC2CCCCC2)c2ccccn2)cc1C (stereo not given)	.	.	.	.	.	/
CC1Cc2cc(/C(O)=C3/C(=O)C(=O)N(CC4CCCO4)C3c3ccco3)ccc2O1 (stereo not given)	.	.	.	.	.	/
CC(C)CC(=O)Nc1nnc(SCC(=O)NCc2ccc3c(c2)OCO3)s1	.	.	.	.	.	/
O=C(CN1C(=O)C2C3C=CC(C4CC34)C2C1=O)Oc1ccccc1 (stereo not given)	.	.	.	.	.	/
O=C(Nc1ccc(F)cc1)C(Cc1ccccc1)n1cccc1 (stereo not given)	12.3	.	.	.	.	.
O=C(COC(=O)/C=C/c1ccc(S(=O)(=O)N2CCOCC2)cc1)NC1CCCCCCC1	.	.	.	/	.	/
CN1N=C(C(=O)N2CCc3c([nH]c4ccccc34)C2c2ccccc2Cl)CCC1=O (stereo not given)	12	.	.	.	.	.
O=c1cc(NCc2ccccc2)nc2ccccn12	12	.	.	.	.	.
Cn1c(SCC2CCCO2)nnc1-c1ccc([N+](=O)[O-])cc1 (stereo not given)	13	.	.	.	.	.
SMILES	Wee1 stabilizer	14-3-3 Bad PPI	Tb hexokinase	MDM2 E3 inh	Hck-Nef inh	Wee1 stab conf
Cc1[nH]c2ccccc2c1-c1csc(NC(=O)CN2CCOCC2)n1	.	.	.	.	.	/
CC(C)C(=O)Nc1nnc(SCC(=O)NCc2ccc3c(c2)OCO3)s1	12	.	.	.	.	.
Nc1nnc(-c2cccc([N+](=O)[O-])c2)o1	11	.	.	.	.	.
CCN(CC)c1ccc(/C=N/NC(=O)c2ccc([N+](=O)[O-])cc2)cc1	.	.	.	.	.	/
O=C(/C=C/c1ccc2c(c1)OCO2)N1CCN(c2n[nH]c(=O)[nH]c2=O)CC1	.	.	.	.	.	/
COc1ccc(-n2c(-c3ccco3)nc3c(cnn3-c3ccccc3C)c2=O)cc1	.	.	.	.	.	/
O=C(CN1CCC(c2nc3ccccc3[nH]2)CC1)Nc1ccc2c(c1)OCO2	.	.	.	.	.	/
